Assay results collected from several papers.
Lines come from different studies, so protocols differ. pIC50: −log10 of the molar value.
Read-out: cell growth or viability

Structure (SMILES) | cell line | method | time | pIC50
C=CC(=O)N1CCC[C@@H](n2nc(-c3ccc(Oc4ccccc4)cc3)c3c(N)ncnc32)C1 | CNE2Z |  |  | < 5.00
C=CCC[C@@H]1NC(=O)[C@H]2CCCN2C(=O)[C@H](Cc2ccccc2)NC(=O)C(C)(C)NC1=O | HEK293 | XTT |  | < 4.00
CCCCCCCCc1c(C)[nH]c(C)c(Cl)c1=O | HEK293 |  |  | < 5.00
CC(=O)SCc1cc(=O)oc2cc(O)ccc12 | HEK293 | MTT | 36 h | < 4.70
O=C1NC(=NCc2cccs2)S/C1=C\c1ccc2ncccc2c1 | SK-MEL-28 |  |  | < 5.00
Cc1[nH]c(C)c(-c2ccc(OCc3ccc(F)cc3)cc2)c(=O)c1Cl | HEK293 |  |  | < 5.00
CCN(CC)C(=O)c1ncn2c(=O)n(C)nnc12 | T98G | resazurin | 7 days | 3.80
CCC(=O)Nc1cc(Nc2nc(N3CCc4sccc4C3)c3cccnc3n2)c(OC)cc1N1CCN(CCO)CC1 | NCI-H1975 | MTT |  | 6.33
C/C=C/COc1ccc(-c2c(C)[nH]c(C)c(Cl)c2=O)cc1 | HEK293 |  |  | < 5.00
C=C(Cl)C(=O)Nc1cc(Nc2nc(Nc3cnn(C)c3)c3sccc3n2)c(OC)cc1N1CCN(C)CC1 | NCI-H1975 | MTT |  | 6.97
Cn1nnc2c(-c3ccccc3)ncn2c1=O | T98G | resazurin | 7 days | 4.85
CC(=O)O[C@H](C)C(=O)CCCCCCC(=O)Nc1ccccc1 | HEK293 | XTT |  | 4.44
C=C(Cl)C(=O)Nc1cc(Nc2nc(N3CCSCC3)c3sccc3n2)c(OC)cc1N(C)CCN(C)C | NCI-H1975 | MTT |  | 6.78
Cc1c(O)ccc2ccc(=O)oc12 | HEK293 | MTT | 36 h | < 4.70
CC(C)[C@H](N)C(=O)N1CCC[C@H]1B(O)O | SET-2 | ATP luminescence | 48 h | 8.22
Cc1[nH]c(C)c(-c2ccc(-c3ccccc3C(F)(F)F)nc2)c(=O)c1Br | HEK293 |  |  | < 5.00
Cn1nnc2c(C(=O)N3CCCC3)ncn2c1=O | T98G | resazurin | 7 days | 3.73
Cc1cc(=O)c(-c2ccc(Oc3cccc(Cl)c3)cc2)c(C)[nH]1 | HEK293 |  |  | < 5.00
C=CC(=O)Nc1cccc(N2C(=O)OC(C)c3cnc(Nc4ccc(N5CCN(C)CC5)cc4OC)nc32)c1 (stereo not shown) | TMD8 | CCK-8 | 72 h | 7.55

Structure (SMILES) | cell line | method | time | pIC50
O=C1Nc2ccccc2-c2cnc(NCc3c(F)ccc4c3CCO4)n3cnc1c23 | KARPAS-422 | CCK-8 | 7 days | 7.17
C=C(Cl)C(=O)Nc1cc(Nc2nc(N3CCc4sccc4C3)c3sccc3n2)c(OC)cc1N(C)CCN(C)C | NCI-H1975 | MTT |  | 7.06
CCSC(=O)c1ncn2c(=O)n(C)nnc12 | T98G | resazurin | 7 days | 3.49
C=CC(=O)Nc1cc(Nc2nc(N3CCc4sccc4C3)c3cccnc3n2)c(OC)cc1N1CCSCC1 | NCI-H1975 | MTT |  | 6.51
CC(=O)Oc1ccc2ccc(=O)oc2c1CBr | HEK293 | MTT | 36 h | < 4.70
C=C(Cl)C(=O)Nc1cc(Nc2nc(N3CCCC3)c3sccc3n2)c(OC)cc1N(C)CCN(C)C | NCI-H1975 | MTT |  | 6.90
C=CC(=O)Nc1cccc(Nc2nc(Nc3ccc(OCCOC)cc3)ncc2F)c1 | NCI-H1975 |  |  | 5.90
C=C(Cl)C(=O)Nc1cc(Nc2nc(N3CCOCC3)c3sccc3n2)c(OC)cc1N(C)CCN(C)C | NCI-H1975 | MTT |  | 6.92
COc1ccc(F)cc1C(=O)NCc1ccc(-c2nn([C@@H](C)C(F)(F)F)c(N)c2C(N)=O)cc1 | TMD8 | ATP luminescence | 72 h | 8.19
CC[C@@H](C)[C@H](N)C(=O)N1Cc2ccccc2C1 | SET-2 | ATP luminescence | 48 h | 6.91
Cc1[nH]c(C)c(-c2ccc(-c3cccc(C(F)(F)F)c3)nc2)c(=O)c1Br | HEK293 |  |  | < 5.00
C=CC(=O)Nc1cc(Nc2nc(N3CCc4sccc4C3)c3cccnc3n2)c(OC)cc1N1CCN(CCO)CC1 | NCI-H1975 | MTT |  | 6.04
Cc1cc(C)c2cc(CNCCCNc3nc4ccccc4[nH]3)[nH]c2c1 | HEK293 |  |  | < 5.00
CC(C)C[C@H](NC(=O)[C@H](Cc1ccccc1)NC(=O)c1cnccn1)B(O)O | MKN-1 | ATP luminescence |  | 8.28
O=c1cc(CCl)c2ccc(O)cc2o1 | HEK293 | MTT | 36 h | 4.80
O=C(Nc1ccc(OC2CCN(Cc3ccccc3)C2)c(Cl)c1)c1cccs1 (stereo not shown) | HEK293 |  |  | < 5.00
COC(=O)c1cc2ccc(O)cc2oc1=O | HEK293 | MTT | 36 h | < 4.70
COc1cccc(Oc2ccccc2NC(=O)CNC(=O)c2c(C)cc(C)cc2C)c1 | A673 |  |  | 5.26
